Rin1-Abl PPI inh: human Rin1-Abl interaction inhibition; AID 588664; P00519+Q13671; actives 0.4% (n = 360,000); inhibition, % at 7.35 µM; TR-FRET Rin1/Abl binding, biochemical; in the data active = inhibition above about 5%, passing the limit was not always enough
SKN-1 block: C. elegans SKN-1 inhibition; C. elegans VP596 Pgst-4::GFP/RFP ratio, acrylamide-induced, 24 h; inhibition, % at 21.8 µM; actives 0.49% (n = 360,000);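 active = interference check ratio from 0.5 to 1.5 plus GFP to RFP signal ratio inhibition reaching or exceeding a fixed threshold, cut at about 30% in these data, passing the limit was not always enough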
Arr AP2 block: inhibitors of human beta-arrestin and AP2 interaction; inhibition, % at 10 µM; FITC-arrestin peptide / GST-AP2 beads, flow cytometry; AP2 beta2 appendage carries R879A mutation; actives 0.31% (n = 340,000);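 active = inhibition above a set limit, near 3 SD of compounds lacking own fluorescence, cut at about 54% in these data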;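 note: plate controls were DMSO wells for no effect and 5 µM unlabelled arrestin peptide for full effect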
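test system = AP2 appendage R879A on GSH beads | buffer or medium = PBS plus Tween 20 (0.05%) and BSA (0.1%) | incubation = 12 min plus 1 h, RT | detection = bead flow cytometry, FITC channel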
TbMetRS inhib: Trypanosoma brucei MetRS inhibition. inhibition, % at 11.9 µM. actives 0.4% (n = 360,000). purified T. brucei MetRS, ATP depletion, Kinase-Glo luminescence;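 active = inhibition above a per-plate cutoff of the control wells' mean inhibition plus 3 SD, cut at about 5.5% in these data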;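 note: 0% = DMSO wells median and 100% = median of wells with control inhibitor compound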
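Material – parasite MetRS enzyme · Medium – HEPES-MgCl2-KCl buffer plus DTT, spermine, BSA, pyrophosphatase · Reagent – ATP, methionine and E. coli bulk tRNA substrates · Times – 15 min enzyme-compound preincubation, 2 h reaction, 10 min detection, 25 °C · Measured by – luminescence of leftover ATP · Evaluation – percent inhibition relative to median high and low control wells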
MT1-MMP act inh: MT1-MMP (human) activation inhibition; P50281; HT1080 RFP-PRO-GFP cells, GFP/RFP ratio fluorescence, overnight; percent of plate control window, DMSO zero; GFP/RFP ratio change, % at 20 µM; actives 0.061% (n = 360,000); AID 651647;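 active = GFP/RFP ratio change of at least 30% with cell ATP level not reduced by more than half and red fluorescence within 50% of control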
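Assay system: HT1080 cells carrying an RFP-PRO-GFP reporter | Dosing: Single dose of 20 µM compound, 1% DMSO final | Incubation: Cells overnight before dosing, compound overnight, 37 °C, 5% CO2 | Evaluation: GFP/RFP fluorescence ratio | Control set: DMSO and RFP-L50D-GFP cell wells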
Arr-AP2 CP1: blocks beta-arrestin peptide binding to human AP2; shares compounds with Arr AP2 block; AID 504908; inhibition, % at 10 µM; GST-AP2 beads, FITC arrestin peptide binding, flow cytometry; GST-fused beta2-adaptin appendage, R879A mutant; actives 2% (n = 1,300);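 active = inhibition above a set limit, roughly 3 SD of non-fluorescent compound noise, cut at about 38% in these data; inactive = inhibition at or below that limit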;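 note: loss of bead fluorescence from 50 nM FITC arrestin peptide bound to appendage; 0% = negative control wells and 100% = excess unlabelled arrestin peptide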
Target sequence (P63010 whole entry, looked up, the tested form may be a part, one chain of several): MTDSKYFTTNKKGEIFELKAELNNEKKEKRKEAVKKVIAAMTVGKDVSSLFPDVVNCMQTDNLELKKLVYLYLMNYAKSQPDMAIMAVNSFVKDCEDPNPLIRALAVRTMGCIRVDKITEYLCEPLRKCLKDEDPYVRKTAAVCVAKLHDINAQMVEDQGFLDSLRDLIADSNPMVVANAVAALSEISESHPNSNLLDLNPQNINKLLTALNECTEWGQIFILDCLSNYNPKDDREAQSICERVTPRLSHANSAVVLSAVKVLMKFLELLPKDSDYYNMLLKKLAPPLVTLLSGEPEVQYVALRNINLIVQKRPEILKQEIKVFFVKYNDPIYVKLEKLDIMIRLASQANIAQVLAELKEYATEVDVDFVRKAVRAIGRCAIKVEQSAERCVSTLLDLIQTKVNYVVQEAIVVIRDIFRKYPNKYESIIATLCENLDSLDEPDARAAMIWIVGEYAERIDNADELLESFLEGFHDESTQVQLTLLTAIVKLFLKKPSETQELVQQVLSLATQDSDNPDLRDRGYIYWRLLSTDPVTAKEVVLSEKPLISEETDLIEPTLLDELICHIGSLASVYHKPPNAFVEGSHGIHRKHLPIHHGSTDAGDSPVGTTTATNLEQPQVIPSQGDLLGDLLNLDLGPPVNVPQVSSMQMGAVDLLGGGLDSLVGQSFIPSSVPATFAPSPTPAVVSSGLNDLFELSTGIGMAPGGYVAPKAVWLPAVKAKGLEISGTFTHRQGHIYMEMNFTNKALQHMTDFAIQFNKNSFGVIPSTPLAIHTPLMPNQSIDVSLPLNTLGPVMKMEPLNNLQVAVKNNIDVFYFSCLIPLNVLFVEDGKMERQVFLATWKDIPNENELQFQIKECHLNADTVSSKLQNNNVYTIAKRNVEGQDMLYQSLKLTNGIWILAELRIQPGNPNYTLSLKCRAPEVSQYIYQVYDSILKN
GST GSH counter: disrupts GST binding to glutathione beads, arrestin-AP2 artifact | shares compounds with Arr AP2 block | inhibition, % at 10 µM | actives 2% (n = 1,300) | GST-fluorescein binding to GSH beads, fluorescence, counter-screen;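 active = inhibition above 50%, about 3 SD of the inhibition seen with non-fluorescent compounds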;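 note: fluorescein maleimide labelled GST captured on 4 micron glutathione beads; higher means more loss of bead fluorescence from quenching or blocked binding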
Starred values were filed as active, the others as inactive; . = no result shown. A selection: hits, their analogues and other compounds. The true share with any hit is near 1.6%.

SMILES	Rin1-Abl PPI inh	SKN-1 block	Arr AP2 block	TbMetRS inhib	MT1-MMP act inh	Arr-AP2 CP1	GST GSH counter
CCOC(=O)NC(=O)CSc1nc2ccccc2[nH]1	-3.4	-3.7	-0.8	-0.4	-4.1	.	.
CCN1CCN(C(=O)c2ccc3c(c2)c(C)c(C)n3Cc2ccccc2)CC1	-0.7	14.2	19.2	-0.2	0.5	.	.
Fc1ccc(OCc2nc3ccccc3s2)cc1	-3.1	38.3*	2.8	-0.2	-4.3	.	.
O=C(Nc1ccc(Br)cc1F)c1ccncc1	1.7	7.2	97.3*	-0.2	0.6	1.8	-0.2
Nc1ccc2c(C(F)(F)F)cc(C(F)(F)F)nc2n1	7.0	-9.0	55.9*	-1.0	-0.1	-3.4	-6.0
Cc1ccc2cc(CN(CCCN3CCOCC3)C(=O)NC3CCCCC3)c(=O)[nH]c2c1C	-3.1	11.5	-3.5	-1.0	-20.9	1.2	-10.3
Nc1nnc(SCCOc2cccc(Br)c2)s1	-1.6	11.8	-4.9	0.0	6.4	.	.
CCCCCn1c(C(C)NC(=O)CCC)nc2ccccc21 (stereo not given)	-2.9	-12.8	2.7	-0.3	-0.3	.	.
O=C(NC1CCCCC1)N(Cc1cc2cc3c(cc2[nH]c1=O)OCCO3)CC1CCCO1 (stereo not given)	-3.4	13.7	-1.6	0.7	6.1	-8.9	-1.1
Clc1cccc(CNCCCSc2ncccn2)c1	1.2	3.5	-21.0	0.9	-3.9	.	.
Cc1cc(C(=O)Nc2ccc3c(c2)CCC3)ccc1[N+](=O)[O-]	-4.0	14.1	18.8	-0.3	-1.4	.	.
CC1=C(C(=O)N2CCCCCC2)CC(CC(=O)NC(c2ccccc2)c2ccccc2)C(=O)N1CCC1=CCCCC1 (stereo not given)	.	-7.3	.	-0.8	-15.1	.	.
CCCCC(=O)N(C)c1c(C)nc2ccc(C(=O)N3CCNC(=O)C3)cn12	-1.1	16.0	.	-0.1	3.5	.	.
O=C(Nc1nccs1)c1ccc(-c2ccc(F)cc2)o1	-2.3	52.0*	15.7	-0.7	5.8	.	.
CN(c1ccc(F)cc1)S(=O)(=O)c1ccc(Cl)c(C(=O)NCC2(N3CCOCC3)CCCCC2)c1	0.8	4.3	-2.5	-0.2	1.3	-13.3	-6.2
CC(C)(C)c1ccc(CC(=O)N2CCC2(C)C(=O)NCc2cccs2)cc1 (stereo not given)	0.2	-0.8	.	-0.3	4.1	.	.
COc1ccc(CNC(=O)C2(C)Cc3c(-c4cccc(NC(C)=O)c4)ccnc3O2)cc1OC (stereo not given)	2.6	3.0	.	-0.3	-0.2	.	.
O=C(NCCN1CCOCC1)C1CCC(=O)N1Cc1ccccc1Cl (stereo not given)	1.6	-9.4	12.0	-0.2	-0.5	10.3	-2.2
Cc1cnc(C(=O)OCC(=O)c2ccc(C3CCCCC3)cc2)cn1	4.2	0.8	57.0*	-0.4	0.2	2.4	-3.1
CC(Oc1ccc(Br)cc1)C(=O)N1CCC(C(N)=O)CC1 (stereo not given)	6.0	-10.8	58.5*	-0.9	1.4	2.8	-1.6
COc1cccc(C(=O)OCC(=O)c2c(N)n(C)c(=O)n(C)c2=O)c1	-1.5	7.5	2.0	-0.1	-4.7	-10.3	-4.0
O=C(O)c1cc2nc(-c3ccccc3)cc(-c3ccccc3)n2n1	-1.4	2.8	67.6*	-0.7	-0.5	-10.2	1.3
CCn1nc(NC(=O)CC(C)C)c2cc3cccc(C)c3nc21	1.0	-0.8	54.9*	-1.4	-0.2	7.9	3.4
Cc1cc2cc(CN(CCCN3CCOCC3)C(=O)NC3CCCCC3)c(=O)[nH]c2cc1C	-2.4	8.3	-0.7	-0.8	-0.8	-4.5	-2.4
O=C(NCCc1ccc(Cl)cc1)c1cccc(S(=O)(=O)N2CCCC2)c1	-1.8	6.7	.	-0.1	3.1	.	.
SMILES	Rin1-Abl PPI inh	SKN-1 block	Arr AP2 block	TbMetRS inhib	MT1-MMP act inh	Arr-AP2 CP1	GST GSH counter
CC(C)Cn1c(N)c(C(=O)COC(=O)c2ccc(F)cc2)c(=O)n(C)c1=O	-0.5	3.4	13.3	0.5	0.3	2.6	-7.3
Clc1cc(Br)ccc1OCCn1ccnc1	5.7	-18.3	-4.8	0.2	4.9	.	.
CC12CCC(=O)N1C(C(=O)N1CCN(S(=O)(=O)c3cccc(C(F)(F)F)c3)CC1)CS2 (stereo not given)	5.4	-2.2	56.5*	-0.5	-4.5	-0.5	-3.8
CCN(CC)C(=O)Cn1cc(/C=C(\C#N)C(=O)NC2CC2)c2ccccc21	-2.4	-15.0	61.0*	-1.1	-1.6	7.7	-6.3
CCOC(=O)C1=CCN(S(=O)(=O)c2ccccc2Cl)C1c1ccc(C)cc1 (stereo not given)	0.2	37.3	.	-0.5	-1.5	.	.
COC(=O)C1CSC(C)(C)C(=O)N1 (stereo not given)	-4.5	15.1	1.3	-0.8	2.4	.	.
COc1cccc(/C=N/NC(=O)COc2cccc3cccnc23)c1O	-2.4	-1.9	60.2*	-0.7	2.0	-10.7	-0.7
Cc1cc(NC(=O)c2ccc(C)s2)n(-c2nc3ccccc3[nH]2)n1	-2.4	7.5	0.6	-0.6	-2.6	-13.0	2.5
CCC(=O)N1CCCC(C)(C(=O)NS(=O)(=O)c2ccccc2Cl)C1 (stereo not given)	-1.5	14.1	.	-0.2	0.6	.	.
Cc1cc(C)c2sc(N(CCCN(C)C)C(=O)c3ccc(S(=O)(=O)N(C)C4CCCCC4)cc3)nc2c1	5.5	9.4	56.8*	-0.4	-1.0	-1.8	-5.5
CCNC(=O)C1(C)CCN(C(=O)c2ccc(C#N)cc2)C1 (stereo not given)	1.4	8.1	.	-0.2	0.6	.	.
CCN(CC(=O)Nc1ccc(NC(C)=O)cc1)C(=O)CCCSc1nc2ccccc2[nH]1	1.4	9.6	66.5*	-0.1	-2.1	-15.7	0.8
CCCCCc1c(-c2ccc(Br)cc2)ncn1CCc1ccccc1OC	.	10.8	.	-0.6	-6.3	.	.
O=C(Nc1nnc(C2=COCCO2)o1)c1cccc(Br)c1	1.6	5.8	57.1*	-0.3	-0.7	-2.9	-4.1
Cc1ccc(CNC(=O)CS(=O)(=O)c2cn(CC(=O)N3CCOCC3)c3ccccc23)cc1	1.7	12.9	60.0*	0.1	-2.4	-0.9	-12.4
CCOC(=O)c1cc2c(nc1NC(=S)NCc1ccccc1)CCCC2	2.6	9.8	103.4*	-1.0	-2.8	-5.8	-2.3
Cc1ccc(CN2C(=O)CCC2C(=O)NCCCN2CCC(C)CC2)cc1 (stereo not given)	1.4	14.1	-2.7	-1.5	5.5	-1.7	9.6
Cc1cc(NC(=O)c2c(F)cccc2F)n(-c2nc3ccccc3[nH]2)n1	6.2	17.9	13.5	-1.2	0.9	10.6	-4.0
